From PubChem BioAssay AID588553 (Broad Institute, 2011)

Biological target: Scavenger receptor class B member 1 (Mus musculus) (UniProt Q61009)
Assay: inhibition of HDL lipid transfer via mSR-BI – ldlA[mSR-BI] CHO cells, powder samples, set 3, dose response (AID 588553)
Details: DiI-HDL uptake fluorescence, 3 h
How it was run: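 Incubation: 3 h at 37 °C; material: ldlA[mSR-BI] CHO cells; control set: DMSO and BLT-1; buffer or medium: F12 medium with BSA and HEPES; technique: fluorescence, ex 550 nm, em 595 nm; also added: DiI-labelled HDL, 10 µg/mL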

Chain of Scavenger receptor class B member 1 (Mus musculus) (Q61009 whole entry, looked up): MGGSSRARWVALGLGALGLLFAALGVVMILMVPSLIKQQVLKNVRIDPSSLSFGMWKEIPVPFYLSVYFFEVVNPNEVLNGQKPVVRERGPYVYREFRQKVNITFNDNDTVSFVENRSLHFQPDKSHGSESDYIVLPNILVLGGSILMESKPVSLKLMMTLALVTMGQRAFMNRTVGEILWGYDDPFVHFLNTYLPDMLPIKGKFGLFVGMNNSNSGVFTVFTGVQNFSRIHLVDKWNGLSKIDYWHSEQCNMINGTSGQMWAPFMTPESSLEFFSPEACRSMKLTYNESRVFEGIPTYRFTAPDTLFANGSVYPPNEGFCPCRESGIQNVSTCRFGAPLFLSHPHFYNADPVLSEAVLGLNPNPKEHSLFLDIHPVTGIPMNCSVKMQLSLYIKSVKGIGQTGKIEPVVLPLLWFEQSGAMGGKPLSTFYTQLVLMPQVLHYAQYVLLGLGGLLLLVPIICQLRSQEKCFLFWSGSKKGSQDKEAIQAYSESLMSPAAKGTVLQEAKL

| Structure (SMILES) | AC50 [nM] |
| --- | --- |
| COc1ccc(-c2cc(CC(=O)N(C3CCCCC3)C(C)C(=O)NC3CCCC3)no2)cc1OC (configuration not stated) | 15.4 |
| CCNC(=O)N1CCc2cc(-c3csc(NC(=O)c4cc(OC)cc(OC)c4)n3)ccc21 | < 15 |
| CCC(=O)N1CCc2cc(-c3csc(NC(=O)c4cc(OC)c(OC)c(OC)c4)n3)ccc21 | < 15 |
| O=C(Nc1nc(-c2ccc3c(c2)CCN3)cs1)c1ccco1 | < 15 |
| CCC(=O)N1CCc2cc(-c3csc(N(C)C(=O)c4cc(OC)cc(OC)c4)n3)ccc21 | 180 |
| O=C(CN(C(=O)Cn1nnc(-c2ccc3c(c2)OC(F)(F)O3)n1)C1CCCCC1)NC1CCCC1 | 65.3 |
| CC(C(=O)NC1CCCC1)N(C(=O)Cn1nnc(-c2ccc(Cl)c(Cl)c2)n1)C1CCCCC1 (configuration not stated) | 108 |
| O=C(CN(C(=O)Cn1nnc(-c2ccc3c(c2)OCO3)n1)C1CCCCC1)NC1CCCC1 | < 15 |
| CC(C(=O)NC1CCCC1)N(C(=O)Cn1nnc(-c2ccc3c(c2)OC(F)(F)O3)n1)C1CCCCC1 (configuration not stated) | 225 |
| COc1cc(OC)cc(C(=O)Nc2nc(-c3ccc4c(c3)CCN4C(=O)CN(C)C)cs2)c1 | < 15 |
| CCC(=O)N1CCc2cc(-c3csc(NC(=O)c4cc5cccnc5o4)n3)ccc21 | 141 |
| CCC(=O)N1CCc2cc(-c3csc(/N=C(/OC)c4cc(OC)cc(OC)c4)n3)ccc21 | 44.1 |
| CCC(=O)Nc1ccc(-c2csc(N)n2)cc1 | 140 |
| COC(=O)N1CCc2cc(-c3csc(NC(=O)c4cc(OC)cc(OC)c4)n3)ccc21 | 26.9 |
| CC(C(=O)NC1CCCC1)N(C(=O)Cn1nnc(-c2ccc3c(c2)OCO3)n1)C1CCOCC1 (configuration not stated) | 836 |
| CCC(=O)N1CCc2cc(-c3csc(NC(=O)c4ccco4)n3)ccc21 | 58.7 |

| Structure (SMILES) | AC50 [nM] |
| --- | --- |
| CCC(=O)N1CCc2cc(-c3csc(NC(=O)c4cc(OC)cc(OC)c4)n3)ccc21 | 52.9 |
| COc1cc(OC)cc(C(=O)Nc2nc(-c3ccc4c(c3)CCN4C(C)=O)cs2)c1 | 17.4 |
| CCC(=O)Nc1ccc(-c2csc(NC(=O)c3ccco3)n2)cc1 | 2010 |
| CCCN1CCc2cc(-c3csc(NC(=O)c4cc(OC)cc(OC)c4)n3)ccc21 | 89.5 |
| CC(C(=O)NC1CCCC1)N(C(=O)Cn1nnc(-c2ccc3c(c2)OCO3)n1)C1CCCCC1 (configuration not stated) | 17 |
| COc1cc(OC)cc(C(=O)Nc2nc(-c3ccc4[nH]ccc4c3)cs2)c1 | 228 |
| COc1cc(OC)cc(C(=O)Nc2nc(-c3ccc4c(c3)CCN4)cs2)c1 | 113 |
| COc1ccc(-c2nc(CC(=O)N(C3CCCCC3)C(C)C(=O)NC3CCCC3)cs2)cc1OC (configuration not stated) | 6280 |
| CCC(=O)N1CCc2cc(-c3csc(NC(=O)c4cccc(OC(F)(F)F)c4)n3)ccc21 | 29.2 |
| COc1ccc(-c2nnn(CC(=O)N(CC(=O)NC3CCCC3)C3CCCCC3)n2)cc1OC | < 15 |
| COCC(=O)N1CCc2cc(-c3csc(NC(=O)c4cc(OC)cc(OC)c4)n3)ccc21 | < 15 |
| CCC(=O)Nc1ccc(-c2csc(NC(=O)c3cccc(OC)c3)n2)cc1 | 44.7 |
| COc1cc(OC)cc(C(=O)Nc2nc(-c3ccc4c(c3)CCN4C(=O)OC(C)(C)C)cs2)c1 | < 15 |
| CC(C)(C)OC(=O)N1CCc2cc(-c3noc(NC(=O)c4ccco4)n3)ccc21 | 13900 |
| O=C(CN(C(=O)Cn1nnc(-c2ccc(Cl)c(Cl)c2)n1)C1CCCCC1)NC1CCCC1 | 303 |
| CCCCCCC1CCC/C1=N\NC(N)=S (configuration not stated) | < 15 |
